According to ChEMBL document CHEMBL1122744, “2-Chloroethyl (methylsulfonyl)methanesulfonate and related (methylsulfonyl)methanesulfonates. Antineoplastic activity in vivo” (J Med Chem, 1984):
Values joined by “and” are separate entries in the source; they are usually repeats but may differ in a detail not shown here. Equal values may be shown once.

What was measured:
[1] = tested on: Mus musculus; experiment: Mortality by day 5 expressed as number of mice died to the total treated at dose 25 mg/kg in exp2; 0/6; assay type: ADME, organism-based; set-up: dose 25 mg/kg; details: in vivo
[2] = Ratio of number of 30-day survivors to the total treated mice at dose 25 mg/kg in exp2; 3/6; assay type: functional
[3] = Ratio of median survival times for non-survivors at dose 25 mg/kg in exp2; assay type: functional
In short: (§1)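 Mice were inoculated ip with 10^6 P388 leukemia cells on day 0. Groups of six (occasionally five) were dosed ip qd on days 1–5 with fresh suspensions; 30 mice served as untreated controls. Deaths were recorded daily up to day 60. T/C% compares the median survival of treated non-survivors (<60 days) with the control median. Medians used grouped data when there were no 30-day survivors, otherwise ungrouped data. t = toxic.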

[4] = tested on: Mus musculus; experiment: Mortality by day 5 expressed as number of mice died to the total treated at dose 200 mg/kg in exp1; 5/6; assay type: ADME, organism-based; set-up: dose 200 mg/kg; details: in vivo
[5] = tested on: Mus musculus; experiment: Change in weight by day 5, obtained by subtracting treated groups of animals minus control groups of animals at dose 25 mg/kg in exp2; assay type: functional
In short: (§2)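 Mice were inoculated ip with 10^6 P388 leukemia cells on day 0, when treated and control mice weighed 19–22 g. Treatment was given ip once daily on days 1–5, within about 5 min of preparing the solution or suspension. Groups of six (occasionally five) were treated, with 30 untreated inoculated mice as controls. The day-5 weight change is the mean treated change minus the mean control change.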

[6] = Ratio of median survival times for non-survivors at dose 100 mg/kg in exp1; t=toxic; assay type: ADME, organism-based; set-up: dose 100 mg/kg; details: in vivo; in short: as §1
[7] = tested on: Mus musculus; experiment: Median survival time of the untreated control groups, in which there are no 30-day survivors at dose 25 mg/kg in exp2; assay type: functional
[8] = tested on: Mus musculus; experiment: Change in weight by day 5, obtained by subtracting treated groups of animals minus control groups of animals at dose 50 mg/kg in exp2; assay type: functional; in short: as §2
[9] = Ratio of number of 60-day survivors to the total treated mice at dose 25 mg/kg in exp1; 0/6; assay type: functional
[10] = tested on: Mus musculus; experiment: Median survival time of the untreated control groups, in which there are no 30-day survivors at dose 50 mg/kg in exp1; assay type: functional
[11] = tested on: Mus musculus; experiment: Median survival time of the treated control groups, in which there are no 30-day survivors at dose 25 mg/kg in exp2; assay type: functional
[12] = tested on: Mus musculus; experiment: Median survival time of the treated control groups, in which there are no 30-day survivors at dose 12 mg/kg in exp2; assay type: functional; details: 12 mg/kg
[13] = Ratio of median survival times for non-survivors at dose 12 mg/kg in exp2; assay type: functional; details: 12 mg/kg; in short: as §1
[14] = tested on: Mus musculus; experiment: Mortality by day 5 expressed as number of mice died to the total treated at dose 50 mg/kg in exp1; 6/6; assay type: ADME, organism-based; set-up: dose 50 mg/kg; details: in vivo
[15] = Ratio of median survival times for non-survivors at dose 50 mg/kg in exp1; t= toxic; assay type: ADME, organism-based; set-up: dose 50 mg/kg; details: in vivo
[16] = tested on: Mus musculus; experiment: Median survival time of the untreated control groups, in which there are no 30-day survivors at dose 100 mg/kg in exp1; assay type: functional
[17] = tested on: Mus musculus; experiment: Median survival time of the untreated control groups, in which there are no 30-day survivors at dose 12 mg/kg in exp2; assay type: functional
[18] = tested on: Mus musculus; experiment: Mortality by day 5 expressed as number of mice died to the total treated at dose 6 mg/kg in exp2; 0/6; assay type: ADME, organism-based; set-up: dose 6 mg/kg; details: in vivo
[19] = Ratio of number of 30-day survivors to the total treated mice at dose 25 mg/kg in exp1; 2/6; assay type: functional
[20] = tested on: Mus musculus; experiment: Mortality by day 5 expressed as number of mice died to the total treated at dose 25 mg/kg in exp1; 2/6; assay type: ADME, organism-based; set-up: dose 25 mg/kg; details: in vivo
[21] = Ratio of number of 60-day survivors to the total treated mice at dose 25 mg/kg in exp2; 2/6; assay type: functional
[22] = Ratio of number of 60-day survivors to the total treated mice at dose 25 mg/kg in exp2; 1/6; assay type: functional
[23] = tested on: Mus musculus; experiment: Change in weight by day 5, obtained by subtracting treated groups of animals minus control groups of animals at dose 12 mg/kg in exp2; assay type: functional; in short: as §2
[24] = tested on: Mus musculus; experiment: Median survival time of the untreated control groups, in which there are no 30-day survivors at dose 25 mg/kg in exp1; assay type: functional
[25] = tested on: Mus musculus; experiment: Median survival time of the treated control groups, in which there are no 30-day survivors at dose 25 mg/kg in exp1*-based on the four of six that survived bryond 5th day; assay type: functional
[26] = Ratio of median survival times for non-survivors at dose 25 mg/kg in exp1*-based on the four of six that survived bryond 5th day; assay type: functional
[27] = tested on: Mus musculus; experiment: Change in weight by day 5, obtained by subtracting treated groups of animals minus control groups of animals at dose 25 mg/kg in exp1.; assay type: functional; in short: as §2
[28] = tested on: Mus musculus; experiment: Mortality by day 5 expressed as number of mice died to the total treated at dose 100 mg/kg in exp1; 6/6; assay type: ADME, organism-based; set-up: dose 100 mg/kg; details: in vivo
[29] = tested on: Mus musculus; experiment: Change in weight by day 5, obtained by subtracting treated groups of animals minus control groups of animals at dose 6 mg/kg in exp2; assay type: functional
In short: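 Mice were inoculated ip with 10^6 P388 leukemia cells on day 0 and weighed 19–22 g that day. Compound was given ip once daily on days 1–5, within about 5 min of preparing the solution or suspension, to groups of six (occasionally five). Thirty inoculated untreated mice served as controls. The value is the average weight change of treated mice minus that of controls on day 5.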

[30] = tested on: Mus musculus; experiment: Mortality by day 5 expressed as number of mice died to the total treated at dose 50 mg/kg in exp1; 0/6; assay type: ADME, organism-based; set-up: dose 50 mg/kg; details: in vivo
[31] = Ratio of median survival times for non-survivors at dose 100 mg/kg in exp1; assay type: functional; set-up: unit: %; in short: as §1
[32] = tested on: Mus musculus; experiment: Change in weight by day 5, obtained by subtracting treated groups of animals minus control groups of animals at dose 50 mg/kg in exp1.; assay type: functional; in short: as §2
[33] = tested on: Mus musculus; experiment: Change in weight by day 5, obtained by subtracting treated groups of animals minus control groups of animals at dose 100 mg/kg in exp1.; assay type: functional; in short: as §2
[34] = tested on: Mus musculus; experiment: Median survival time of the treated control groups, in which there are no 30-day survivors at dose 100 mg/kg in exp1; assay type: functional
[35] = tested on: Mus musculus; experiment: Mortality by day 5 expressed as number of mice died to the total treated at dose 100 mg/kg in exp1; 0/6; assay type: ADME, organism-based; set-up: dose 100 mg/kg; details: in vivo
[36] = Ratio of median survival times for non-survivors at dose 50 mg/kg in exp1; assay type: functional; set-up: unit: %; in short: as §1
[37] = tested on: Mus musculus; experiment: Median survival time of the treated control groups, in which there are no 30-day survivors at dose 50 mg/kg in exp1; assay type: functional
[38] = tested on: Mus musculus; experiment: Median survival time of the untreated control groups, in which there are no 30-day survivors at dose 200 mg/kg in exp1; assay type: functional
[39] = Ratio of median survival times for non-survivors at dose 200 mg/kg in exp1; t= toxic; assay type: ADME, organism-based; set-up: dose 200 mg/kg; details: in vivo; in short: as §1

CS(=O)(=O)CS(=O)(=O)OCCF
Mortality [1]: 0 | Ratio [2]: 3 | Ratio [3]: 286 | Mortality [4]: 5 | Change in weight [5]: -5.6 | Ratio [6]: Toxic | Median survival time [7]: 10.5 | Change in weight [8]: -4.8 | Ratio [9]: 0 | Median survival time [10]: 11.2 | Median survival time [11]: 30 | Median survival time [12]: 19.8 and 15 | Ratio [13]: 188 and 142 | Mortality [14]: 6 | Ratio [15]: Toxic | Median survival time [16]: 11.2 | Median survival time [17]: 10.5 | Mortality [18]: 0 | Ratio [19]: 2 | Mortality [20]: 2 | Ratio [21]: 2 | Ratio [22]: 1 | Change in weight [23]: -3.7 | Median survival time [24]: 11.2 | Median survival time [25]: 31 | Ratio [26]: 277 | Change in weight [27]: -4.3 | Mortality [28]: 6 | Change in weight [29]: -1.8

O=S(=O)(CCl)OCCBr
Mortality [30]: 0 | Ratio [31]: 114 | Mortality [4]: 5 | Change in weight [32]: -0.5 | Median survival time [10]: 11.1 | Change in weight [33]: -1.5 | Median survival time [34]: 12.7 | Median survival time [16]: 11.1 | Mortality [35]: 0 | Ratio [36]: 110 | Median survival time [37]: 12.3 | Median survival time [38]: 11.1 | Ratio [39]: Toxic
